This is an account of results in ChEMBL document CHEMBL3997809, “Design and synthesis of a new series of 3,5-disubstituted isoxazoles active against Trypanosoma cruzi and Leishmania amazonensis” (Eur J Med Chem, 2017).

The IC50 is the midpoint of a concentration-inhibition curve. The CC50 is the concentration at which the toxic effect on the cells reaches its halfway point.

One series deals with Leishmania infantum. In words: Growth inhibition of Leishmania infantum MHOM/BR/74/PP75 amastigote forms expressing beta-galactosidase infected in human THP1 cells at 50 uM after 48 hrs relative to control. Type of series: functional. Particulars: MHOM/BR/74/PP75, THP-1, 48 h, read-out: GI. The method, boiled down: (§1)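 THP-1 cells seeded at 4.0 × 10^4 cells/well and differentiated with PMA 100 ng/ml for 72 h. Promastigotes (4-day culture) opsonized 1 h at 34 °C in RPMI-1640 with 10% heat-inactivated human B+ serum. Infection at 10:1 parasite/cell for 3 h at 34 °C, washed, then 24 h for amastigote transformation. Compound treatment in triplicate for 48 h at 34 °C. Read-out: CPRG 100 µM with 0.1% NP-40, 16 h, OD 570/630 nm. Negative control DMSO 1%.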

The test system of series [1] is Leishmania amazonensis. The series is described as follows: Antileishmanial activity against Leishmania amazonensis MHOM/BR/77/LTB0016 amastigote forms expressing beta-galactosidase infected in human THP1 cells after 48 hrs. Type of series: functional, cell-based. Particulars: MHOM/BR/77/LTB0016, THP-1, 48 h. The method, boiled down:
as §1

Series [2] concerns Trypanosoma cruzi. The series is described as follows: Trypanocidal activity against Trypanosoma cruzi Tulahuen amastigote forms infected in human THP1 cells after 48 hrs. In kind it is functional, cell-based. Particulars: THP-1, 48 h. The method, boiled down:
(§2)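 PMA-differentiated THP-1 macrophages (4.0 × 10^4 cells/well, 100 ng/ml, 72 h) infected with trypomastigotes at 2:1 parasite/cell overnight at 37 °C. Washed, then 24 h more for amastigote transformation. Compounds added in triplicate for 48 h at 37 °C, 5% CO2. Read-out: CPRG 100 µM with 0.1% NP-40 for 16 h, OD 570/630 nm. Negative control DMSO 1%.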

Series [3] is described as follows: Cytotoxicity against human THP1 cells assessed as reduction in cell viability after 72 hrs by MTT assay. In kind it is cell-based. Particulars: THP-1 cells. The method, boiled down:
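PMA-differentiated THP-1 cells exposed to serial dilutions from 15.6 to 500 µM for 72 h at 37 °C, 5% CO2. Viability by MTT reduction to formazan, dissolved in DMSO, OD 540 nm. Gives CC50.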
(Tetrazolium assays rely on reduction of a dye to a coloured formazan, in cell work by metabolically active cells.)

The nature of series [4]: Selectivity index, ratio of CC50 for human THP1 cells to IC50 for Leishmania amazonensis MHOM/BR/77/LTB0016 amastigote forms expressing beta-galactosidase infected in human THP1 cells. Particulars: read-out: Ratio CC50/IC50. In kind it is toxicity, cell-based. The method, boiled down: (§3)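 Ratio of CC50 from the 72 h MTT assay in PMA-differentiated THP-1 cells to IC50 against intracellular amastigotes in THP-1 cells measured by CPRG read-out after 48 h.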

Series [5] concerns Trypanosoma cruzi. In words: Trypanocidal activity against Trypanosoma cruzi Tulahuen trypomastigote forms at 3.9 to 250 uM after 72 hrs by MTT assay. In kind it is functional. The method, boiled down:
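Culture-derived Tulahuen trypomastigotes raised from infected L929 cells, 1.5 × 10^6 parasites/well. Compounds serially diluted from 250 to 3.9 µM, incubated 72 h at 37 °C, 5% CO2. Viability by MTT, OD 540 nm after dissolving formazan in DMSO. Negative control DMSO 1%.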

Another series deals with Trypanothione reductase (Trypanosoma cruzi, UniProt P28593). The series is described as follows: Inhibition of Trypanosoma cruzi trypanothione reductase expressed in Escherichia coli BL21(DE3) using T(S)2 as substrate incubated for 30 mins in presence of NADPH measured for 30 mins. The method, boiled down:
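Enzyme purified by affinity chromatography. Then T(S)2 1 µM and compound in DMSO added, 30 min at 27 °C, followed by further DTNB. A412 followed for 30 min. Negative control DMSO 1%.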

A short description of series [6]: Selectivity index, ratio of CC50 for human THP1 cells to IC50 for Trypanosoma cruzi Tulahuen amastigote forms infected in human THP1 cells. In kind it is toxicity, cell-based. Particulars: read-out: Ratio CC50/IC50. Put shortly: as §3
For series [7], the system named is Trypanosoma cruzi. The series is described as follows: Growth inhibition of Trypanosoma cruzi Tulahuen amastigote forms infected in human THP1 cells at 100 uM after 48 hrs relative to control. In kind it is functional. Particulars: THP-1, 48 h, read-out: GI. The method, boiled down:
as §2

Series [8] deals with Leishmania amazonensis. In words: Growth inhibition of Leishmania amazonensis MHOM/BR/77/LTB0016 amastigote forms expressing beta-galactosidase infected in human THP1 cells at 100 uM after 48 hrs relative to control. In kind it is functional. Particulars: MHOM/BR/77/LTB0016, THP-1, 48 h, read-out: GI. The method, boiled down:
as §1

Active and inactive are the calls of the source. No cut-off for these calls is given here. Where only a bound is given, the exact number is not on record here.

Sequence of Trypanothione reductase (P28593 whole entry): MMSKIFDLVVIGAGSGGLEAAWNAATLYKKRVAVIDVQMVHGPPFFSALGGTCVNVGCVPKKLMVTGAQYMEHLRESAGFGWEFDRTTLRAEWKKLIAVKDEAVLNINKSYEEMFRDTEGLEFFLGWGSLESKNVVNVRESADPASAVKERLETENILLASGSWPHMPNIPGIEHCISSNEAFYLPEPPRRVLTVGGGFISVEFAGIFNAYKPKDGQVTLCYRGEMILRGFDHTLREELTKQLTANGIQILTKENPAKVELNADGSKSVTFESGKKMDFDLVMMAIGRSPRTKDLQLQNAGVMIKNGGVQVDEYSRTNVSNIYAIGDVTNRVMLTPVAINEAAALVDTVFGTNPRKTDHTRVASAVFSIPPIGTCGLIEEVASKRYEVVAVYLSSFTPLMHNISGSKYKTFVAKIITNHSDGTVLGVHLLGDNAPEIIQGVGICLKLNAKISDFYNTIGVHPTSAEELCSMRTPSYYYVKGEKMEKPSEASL

On to `ClCc1ccc(-c2cc(-c3ccc4c(c3)OCO4)no2)cc1`, for which the inhibition of growth at 50 µM with Leishmania infantum came out at 9.01%. The results for the IC50 in the series on Leishmania amazonensis [1], in the series on Trypanosoma cruzi [2] and on Trypanothione reductase were 5.08 µM, 1.13 µM and above 100 µM, respectively. For the same compound, the CC50 at 72 h in series [3] was found to be 182 µM. In addition, the selectivity ratio in [4] is 35.8; in series [6], 161. Moreover, the outcome in the series on Trypanosoma cruzi [5] was inactive. In addition, the inhibition of growth at 100 µM stood at 95.8% with Trypanosoma cruzi [7] and 57.7% with Leishmania amazonensis [8].
